One experiment has as its target griffithsin (GRFT) (Griffithsia sp., UniProt P84801). It counts as binding.
A further experiment has as its target immobilized GRFT (Griffithsia sp., UniProt P84801). Kind of experiment: SPR analysis of binding to immobilized GRFT. The conditions noted are these: run in triplicate; for binding response to immobilized GRFT (in words): SPR sensorgrams; for dissociation rate (koff) from GRFT (in words) / association rate (kon) to GRFT (in words): SPR, immobilized GRFT. The method in brief:
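Glycopeptide high-mannose mimetics with varied mannose valency and spacing were passed over immobilized griffithsin, with a nonglycosylated peptide as negative control. Runs were in triplicate. Sensorgrams and Langmuir binding curves were generated, and association and dissociation rates were assessed from the sensorgrams.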
A general note: In SPR one partner is held on a chip, and binding of the other changes the refractive index at the surface.

Where [1] appears, read: isothermal titration calorimetry, binding to GRFT, value ± spread.

Residues, ends and D or L forms follow the SMILES beside them. *: point of attachment. X1 = O=C(CO[C@H]1O[C@H](CO)[C@@H](O)[C@H](O)[C@@H]1O)*

We go through 14 compounds from publication PMC6260803 (Angewandte Chemie (International ed. in English), 2015).

Chain of immobilized GRFT (P84801 whole entry): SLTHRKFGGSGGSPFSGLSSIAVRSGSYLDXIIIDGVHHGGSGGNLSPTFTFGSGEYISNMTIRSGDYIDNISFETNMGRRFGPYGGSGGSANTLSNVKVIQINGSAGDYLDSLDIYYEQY
Chain of griffithsin (GRFT) (P84801 whole entry): as above

As for `CC(=O)N[C@@H](CCCCNC(=O)CO[C@H]1O[C@H](CO)[C@@H](O)[C@H](O)[C@@H]1O)C(=O)NCC(=O)N[C@@H](CCCCNC(=O)CO[C@H]1O[C@H](CO)[C@@H](O)[C@H](O)[C@@H]1O)C(N)=O` [Compound 1], at griffithsin (GRFT) (setting [1]), the “n (stoichiometry of binding)” value came to 1.56 ± 0.01. Moreover, the “binding response to immobilized GRFT (in words)” value (from here on “binding response”) on immobilized GRFT was “weakest response of any of the glycopeptides”.

On to `CC(=O)N[C@@H](CCCCNC(=O)CO[C@H]1O[C@H](CO)[C@@H](O)[C@H](O)[C@@H]1O)C(=O)NCC(=O)N[C@@H](CCCCNC(=O)CO[C@H]1O[C@H](CO)[C@@H](O)[C@H](O)[C@@H]1O)C(=O)NCC(=O)N[C@@H](CCCCNC(=O)CO[C@H]1O[C@H](CO)[C@@H](O)[C@H](O)[C@@H]1O)C(N)=O` [Compound 2], for which the “stoichiometry of binding to GRFT (rounded, as stated in text)” value (shortened to “stoichiometry of binding to GRFT”) at griffithsin (GRFT) (ITC) came out at 1. Besides, the “n (stoichiometry of binding)” value on griffithsin (GRFT) (setting [1]) is reported as 0.96 ± 0.24.

With `CC(=O)N[C@@H](CCCCNC(=O)CO[C@H]1O[C@H](CO)[C@@H](O)[C@H](O)[C@@H]1O)C(=O)NCC(=O)N[C@@H](CCCCNC(=O)CO[C@H]1O[C@H](CO)[C@@H](O)[C@H](O)[C@@H]1O)C(=O)NCC(=O)N[C@@H](CCCCNC(=O)CO[C@H]1O[C@H](CO)[C@@H](O)[C@H](O)[C@@H]1O)C(=O)NCC(=O)N[C@@H](CCCCNC(=O)CO[C@H]1O[C@H](CO)[C@@H](O)[C@H](O)[C@@H]1O)C(N)=O` [Compound 3], the “n (stoichiometry of binding)” value at griffithsin (GRFT) (setting [1]) was 0.68 ± 0.03.

As to `CC(=O)N[C@@H](CCCCNC(=O)CO[C@H]1O[C@H](CO)[C@@H](O)[C@H](O)[C@@H]1O)C(=O)NCC(=O)N[C@@H](CCCCNC(=O)CO[C@H]1O[C@H](CO)[C@@H](O)[C@H](O)[C@@H]1O)C(=O)NCC(=O)N[C@@H](CCCCNC(=O)CO[C@H]1O[C@H](CO)[C@@H](O)[C@H](O)[C@@H]1O)C(=O)NCC(=O)N[C@@H](CCCCNC(=O)CO[C@H]1O[C@H](CO)[C@@H](O)[C@H](O)[C@@H]1O)C(=O)NCC(=O)N[C@@H](CCCCNC(=O)CO[C@H]1O[C@H](CO)[C@@H](O)[C@H](O)[C@@H]1O)C(=O)NCC(=O)N[C@@H](CCCCNC(=O)CO[C@H]1O[C@H](CO)[C@@H](O)[C@H](O)[C@@H]1O)C(N)=O` [Compound 4], the “stoichiometry of binding to GRFT” value at griffithsin (GRFT) (ITC) is on record as 0.5. Also, the “n (stoichiometry of binding)” value on griffithsin (GRFT) (setting [1]) is 0.52 ± 0.05. Further, the “dissociation rate (koff) from GRFT (in words)” value (“dissociation rate (koff)” below) at immobilized GRFT was “significantly slower rate than Km3G1 and Km4G1”.

Regarding `CC(=O)N[C@@H](CCCCNC(=O)CO[C@H]1O[C@H](CO)[C@@H](O)[C@H](O)[C@@H]1O)C(=O)NCC(=O)NCC(=O)N[C@@H](CCCCNC(=O)CO[C@H]1O[C@H](CO)[C@@H](O)[C@H](O)[C@@H]1O)C(=O)NCC(=O)NCC(=O)N[C@@H](CCCCNC(=O)CO[C@H]1O[C@H](CO)[C@@H](O)[C@H](O)[C@@H]1O)C(N)=O` [Compound 5] (Ac-K(X1)GGK(X1)GGK(X1)-NH2; N-terminus and C-terminus assumed), the “n (stoichiometry of binding)” value on griffithsin (GRFT) (setting [1]) is 1.16 ± 0.25.

As for `CC(=O)N[C@@H](CCCCNC(=O)CO[C@H]1O[C@H](CO)[C@@H](O)[C@H](O)[C@@H]1O)C(=O)N[C@@H](CCCCNC(=O)CO[C@H]1O[C@H](CO)[C@@H](O)[C@H](O)[C@@H]1O)C(=O)N[C@@H](CCCCNC(=O)CO[C@H]1O[C@H](CO)[C@@H](O)[C@H](O)[C@@H]1O)C(N)=O` [Compound 6], the “n (stoichiometry of binding)” value at griffithsin (GRFT) (setting [1]) was 0.98 ± 0.11.

As for `CC(=O)N[C@@H](CCCNC(=O)CO[C@H]1O[C@H](CO)[C@@H](O)[C@H](O)[C@@H]1O)C(=O)N[C@@H](CCCNC(=O)CO[C@H]1O[C@H](CO)[C@@H](O)[C@H](O)[C@@H]1O)C(=O)N[C@@H](CCCNC(=O)CO[C@H]1O[C@H](CO)[C@@H](O)[C@H](O)[C@@H]1O)C(N)=O` [Compound 7], the “stoichiometry of binding to GRFT” value at griffithsin (GRFT) (ITC) was determined as 1. In addition, on griffithsin (GRFT) (setting [1]), the “n (stoichiometry of binding)” value was determined as 0.94 ± 0.19.

As to `CC(=O)N[C@@H](CNC(=O)CO[C@H]1O[C@H](CO)[C@@H](O)[C@H](O)[C@@H]1O)C(=O)N[C@@H](CNC(=O)CO[C@H]1O[C@H](CO)[C@@H](O)[C@H](O)[C@@H]1O)C(=O)N[C@@H](CNC(=O)CO[C@H]1O[C@H](CO)[C@@H](O)[C@H](O)[C@@H]1O)C(N)=O` [Compound 8], the “stoichiometry of binding to GRFT” value on griffithsin (GRFT) (ITC) is reported as 1.5. In addition, on griffithsin (GRFT) (setting [1]), the “n (stoichiometry of binding)” value was 1.38 ± 0.17. On immobilized GRFT, the “dissociation rate (koff)” value is reported as “by far the slowest dissociation rate”.

Regarding `NC(=O)[C@H](CCCCNC(=O)[C@H](CCCCNC(=O)CO[C@H]1O[C@H](CO)[C@@H](O)[C@H](O)[C@@H]1O)NC(=O)CO[C@H]1O[C@H](CO)[C@@H](O)[C@H](O)[C@@H]1O)NC(=O)[C@H](CCCCNC(=O)CO[C@H]1O[C@H](CO)[C@@H](O)[C@H](O)[C@@H]1O)NC(=O)CO[C@H]1O[C@H](CO)[C@@H](O)[C@H](O)[C@@H]1O` [Compound 10], the “stoichiometry of binding to GRFT” value on griffithsin (GRFT) (ITC) was 2. For the same compound, the “n (stoichiometry of binding)” value on griffithsin (GRFT) (setting [1]) stood at 1.96 ± 0.09. On immobilized GRFT, the “association rate (kon) to GRFT (in words)” value is recorded as “slower kon rates” and the “dissociation rate (koff)” value is recorded as “very slow koff rates”.

Take `NC(=O)[C@H](CCCCNC(=O)CNC(=O)[C@H](CCCCNC(=O)CO[C@H]1O[C@H](CO)[C@@H](O)[C@H](O)[C@@H]1O)NC(=O)CO[C@H]1O[C@H](CO)[C@@H](O)[C@H](O)[C@@H]1O)NC(=O)CNC(=O)[C@H](CCCCNC(=O)CO[C@H]1O[C@H](CO)[C@@H](O)[C@H](O)[C@@H]1O)NC(=O)CO[C@H]1O[C@H](CO)[C@@H](O)[C@H](O)[C@@H]1O` [Compound 11]: the “stoichiometry of binding to GRFT” value on griffithsin (GRFT) (ITC) was 1.5. Moreover, the “n (stoichiometry of binding)” value on griffithsin (GRFT) (setting [1]) worked out at 1.45 ± 0.12. For the same compound, at immobilized GRFT, the “association rate (kon) to GRFT (in words)” value is recorded as “slower kon rates” and the “dissociation rate (koff)” value is given as “very slow koff rates”.

In the case of `NC(=O)[C@H](CCCCNC(=O)[C@H](CCCCNC(=O)CNC(=O)CO[C@H]1O[C@H](CO)[C@@H](O)[C@H](O)[C@@H]1O)NC(=O)CNC(=O)CO[C@H]1O[C@H](CO)[C@@H](O)[C@H](O)[C@@H]1O)NC(=O)[C@H](CCCCNC(=O)CNC(=O)CO[C@H]1O[C@H](CO)[C@@H](O)[C@H](O)[C@@H]1O)NC(=O)CNC(=O)CO[C@H]1O[C@H](CO)[C@@H](O)[C@H](O)[C@@H]1O` [Compound 12], the “stoichiometry of binding to GRFT” value on griffithsin (GRFT) (ITC) came out at 1. For the same compound, the “Kd lower compared to glycopeptides 10 and 11” value on griffithsin (GRFT) (ITC, Kd of 12 versus 10 and 11) is reported as “approximately 30 fold”. Besides, at griffithsin (GRFT) (setting [1]), the “n (stoichiometry of binding)” value is reported as 1.08 ± 0.08.

For orientation: Kd means the constant that tells how readily two partners part at equilibrium. Higher therefore signals lower affinity. Turning to `CC(=O)N[C@@H]1[C@@H](O)[C@H](O[C@@H]2O[C@H](CO)[C@@H](O[C@@H]3O[C@H](CO[C@H]4O[C@H](CO[C@H]5O[C@H](CO)[C@@H](O)[C@H](O)[C@@H]5O[C@H]5O[C@H](CO)[C@@H](O)[C@H](O)[C@@H]5O)[C@@H](O)[C@H](O[C@H]5O[C@H](CO)[C@@H](O)[C@H](O)[C@@H]5O[C@H]5O[C@H](CO)[C@@H](O)[C@H](O)[C@@H]5O)[C@@H]4O)[C@@H](O)[C@H](O[C@H]4O[C@H](CO)[C@@H](O)[C@H](O)[C@@H]4O[C@H]4O[C@H](CO)[C@@H](O)[C@H](O)[C@@H]4O[C@H]4O[C@H](CO)[C@@H](O)[C@H](O)[C@@H]4O)[C@@H]3O)[C@H](O)[C@H]2NC(C)=O)[C@@H](CO)O[C@H]1NC(=O)C[C@H](N)C(=O)O` [Compound 14, Man9GlcNAc2Asn, reference compound], at griffithsin (GRFT) (setting [1]), the dissociation constant Kd came to 540 ± 270 nM and the “n (stoichiometry of binding)” value is on record as 1.39 ± 0.12. For the same compound, on immobilized GRFT, the “dissociation rate (koff)” value was “slower koff rate than nonamannoside 13”.

For the compound chitobiose [reference compound], on immobilized GRFT, the “binding response” value is reported as “Negligible binding”.

For pentamannoside [reference compound], the “binding response” value at immobilized GRFT was “Negligible binding”.
